Article PMC4802972 (Biochimica et biophysica acta, 2014)
Where two headings read alike, the source gives them in different places. Values belong to the compound of their own block, whether it stands above or below them.

Key:
[1] = system: S. aureus BstA; format: biochemical, Staphylococcus aureus; settings: for reduction of enzymatic rate compared to untreated +BstA reaction / reaction rate of +BstA reaction after treatment: 1 mM phenanthroline, 220 nM BstA; for reaction rate of +BstA reaction after treatment: 50 μM BSH, 23°C
[2] = system: S. aureus BstA; assay: Direct BstA reactions; format: biochemical, Staphylococcus aureus; settings: for BstA dependence of reaction with BSH: with and without BstA
How it was run: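 Purified His6-tag-cleaved S. aureus BstA, expressed in E. coli C41 (DE3). Cerulenin and BSH, 500 μM each, reacted with and without 220 nM BstA. Samples diluted 5-fold into 10 mM methanesulfonic acid, concentrated, then run on C18 reverse-phase HPLC at 0.4 mL/min with a 0–70% B gradient over 40 min (A 0.05% TFA-water, B 60% acetonitrile-water). Detection at 220 nm.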

[3] = cited from earlier work
[4] = molecular target: T1, BstA (Staphylococcus aureus, UniProt A0A0H2XDW9); assay: Saturation kinetics of BstA; format: biochemical; settings: for kcat: pH 7.0, BSH and mBCl at 37°C with 220 nM BstA, CDNB at 23°C with 2.8 μM BstA
[5] = system: S. aureus FosB; settings: read-out: Km of FosB for BSH; cited from earlier work
[6] = Direct non-enzymatic reaction with BSH
[7] = molecular target: T1, BstA; assay: Inhibition constants of carboxamido-1,3,4-oxadiazole kinase inhibitors; format: biochemical
[8] = system: S. aureus MW2; settings: cited from earlier work
[9] = + 220 nM BstA, 50 μM thiol, 50 μM mBCl, pH 7.0
[10] = − BstA, 50 μM thiol, 50 μM mBCl, pH 7.0

Structure (SMILES): c1cnc2c(c1)ccc1ncccc12 [1,7-phenanthroline]
reduction of enzymatic rate compared to untreated +BstA reaction [1]: 27%
reaction rate of +BstA reaction after treatment ([1]; 50 μM mBCl): 105 nmol/min/mg

Structure (SMILES): c1cnc2c(c1)ccc1cccnc12 [1,10-phenanthroline]
reduction of enzymatic rate compared to untreated +BstA reaction [1]: > 99%
reaction rate of +BstA reaction after treatment ([1]; 50 μM mBCl): 12.5 ± 0.7 nmol/min/mg

Structure (SMILES): CCCCCC(O)/C=C/C=O (centres unmarked) [4-hydroxynonenal]
BstA dependence of reaction with BSH [2]: BstA-independent

Structure (SMILES): N[C@@H](CS)C(=O)N[C@H]1[C@@H](O[C@@H](CC(=O)O)C(=O)O)O[C@H](CO)[C@@H](O)[C@@H]1O [BSH, bacillithiol]
thiol pKa [3]: 7.46
Km of BstA for BSH lower than that of S. aureus FosB ([4]; BstA vs FosB): 260 fold
kcat [4]: 0.21 ± 0.01 s⁻¹
Specific Activity + BstA [1, 9]: 152 ± 8 nmol/min/mg
Specific Activity − BstA [1, 10]: 8.4 ± 0.3 nmol/min/mg
Km [5]: 4.2 ± 0.7 mM

Structure (SMILES): O=[N+]([O-])c1ccc(Cl)c([N+](=O)[O-])c1 [CDNB, 1-chloro-2,4-dinitrobenzene]
catalytic efficiency below that of mBCl ([4]; CDNB vs mBCl): 8 fold
kcat [4]: 0.22 ± 0.02 s⁻¹

Structure (SMILES): CC(C)(COP(=O)(O)OP(=O)(O)OC[C@H]1O[C@@H](n2cnc3c(N)ncnc32)[C@H](O)[C@@H]1OP(=O)(O)O)[C@@H](O)C(=O)NCCC(=O)NCCS [Coenzyme A, coenzyme A]
thiol pKa [3]: 9.6
Specific Activity + BstA [1, 9]: 1.4 ± 0.1 nmol/min/mg
Specific Activity − BstA [1, 10]: 1.2 ± 0.1 nmol/min/mg

Structure (SMILES): N[C@@H](CS)C(=O)O [Cysteine, cysteine]
Specific Activity + BstA [1, 9]: 8.3 ± 0.5 nmol/min/mg
Specific Activity − BstA [1, 10]: 6.7 ± 0.3 nmol/min/mg

Structure (SMILES): O=C(O)CN(CCN(CC(=O)O)CC(=O)O)CC(=O)O [EDTA, ethylenediaminetetraacetic acid]
effect on BstA activity [1]: abolished activity

Structure (SMILES): N[C@@H](CCC(=O)N[C@@H](CS)C(=O)NCC(=O)O)C(=O)O [Glutathione, glutathione]
Specific Activity + BstA ([1]; pH 7): 3.9 ± 0.1 nmol/min/mg
Specific Activity − BstA ([1]; pH 7): 4.4 ± 0.4 nmol/min/mg

Structure (SMILES): CC(=O)N[C@@H](CS)C(=O)N[C@H]1[C@@H](OC2[C@H](O)[C@H](O)C(O)[C@H](O)[C@H]2O)O[C@H](CO)[C@@H](O)[C@@H]1O (some centres unmarked) [Mycothiol, mycothiol]
Specific Activity + BstA [1, 9]: 3.3 ± 0.1 nmol/min/mg
Specific Activity − BstA [1, 10]: 3.0 ± 0.1 nmol/min/mg

Structure (SMILES): C/C=C/C/C=C/CCC(=O)[C@H]1O[C@H]1C(N)=O [cerulenin]
non-enzymatic rate of adduct formation with BSH ([6]; 500 μM cerulenin, 500 μM BSH, −BstA): 170 nmol/min/mg
adduct formation rate with BSH, +BstA ([2]; 500 μM cerulenin, 500 μM BSH, 220 nM BstA): 300 nmol/min/mg
BstA catalyzed reaction rate ([2]; cerulenin with BSH, net enzymatic rate): 130 nmol/min/mg
BstA dependence of reaction with BSH [2]: weak substrate

Ki [7]: ~3 µM
inhibition of BstA in concentration dependent inhibitor studies ([7]; 5 μM inhibitor): effective inhibitor
Structure (SMILES): O=C(Nc1nnc(-c2ccc(F)cc2)o1)c1ccc(Br)s1 [compound 3, 5-bromo-N-[5-(4-fluorophenyl)-1,3,4-oxadiazol-2-yl]thiophene-2-carboxamide]

Structure (SMILES): C=C(CC)C(=O)c1ccc(OCC(=O)O)c(Cl)c1Cl [etacrynic acid]
BstA dependence of reaction with BSH [2]: BstA-independent

Structure (SMILES): OO [hydrogen peroxide]
increase of bstA expression [8]: 3 fold
upregulation of brxB ortholog [8]: 6 fold
upregulation of glxA ortholog [8]: 2 fold

Structure (SMILES): OCl [hypochlorous acid]
increase of bstA expression [8]: 2 fold
upregulation of brxB ortholog [8]: 2 fold
upregulation of glxA ortholog [8]: 3 fold

Structure (SMILES): Cc1c(C)n2c(CCl)c(C)c(=O)n2c1=O [mBCl, monochlorobimane]
Km below the Km of CDNB ([4]; mBCl vs CDNB): over 10 fold
kcat [4]: 0.30 ± 0.02 s⁻¹

Structure (SMILES): CO[C@H]1/C=C/O[C@@]2(C)Oc3c(C)c(O)c4c(c3C2=O)C(=O)C=C(NC(=O)/C(C)=C\C=C\[C@H](C)[C@H](O)[C@@H](C)[C@@H](O)[C@@H](C)[C@H](OC(C)=O)[C@@H]1C)C4=O [rifamycin S]
rate of direct reaction with BSH ([6]; 50 μM each, pH 7.0 and pH 6.0, BstA-independent): > 35 µM/min
BstA dependence of reaction with BSH [2]: BstA-independent

Structure (SMILES): C[S+]([O-])CCCCN=C=S (centres unmarked) [sulforaphane]
BstA dependence of reaction with BSH [2]: BstA-independent
